Results on one compound are retold here after ChEMBL document CHEMBL3091329, “Discovery of tetrahydroisoquinoline-based CXCR4 antagonists” (ACS Med Chem Lett, 2013).

Data set [1] deals with Plasma. Put plainly: Plasma concentration in Harlan C57BL/6 mouse at 5 to 20 mg/kg, sc after 6 to 8 hrs by LC/MS/MS analysis. The conditions noted are these: in vivo. Type of data set: ADME, organism-based. Details: route subcutaneous. A digest of the protocol: (§1)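 Harlan mice were given a single subcutaneous dose at 5, 10 or 20 mg/kg. Blood was sampled at multiple time points over about 8 h, and each sample was used for both total circulating WBC count and plasma drug level. Counts and concentrations were plotted against time for each dose.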

The nature of data set [2]: Plasma concentration in Harlan C57BL/6 mouse at 20 mg/kg, sc after 1 hr by LC/MS/MS analysis. Type of data set: ADME, organism-based. The arrangement: dose 20 mg/kg, route subcutaneous. In a few lines:
as §1

For data set [3], the system named is Mus musculus. The data set can be described thus: Induction of WBC mobilization in sc dosed Harlan C57BL/6 mouse after 1 to 8 hrs by LC/MS/MS analysis. Type of data set: functional, organism-based. In a few lines: as §1
The nature of data set [4]: Oral bioavailability in jugular pre-cannulated CRL Sprague-Dawley rat at 10 mg/kg. Particulars: in vivo. Type of data set: ADME, organism-based. In a few lines: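 Oral dosing by gavage at 10 mg/kg, with an i.v. arm at 2 mg/kg. Plasma AUC was calculated for each route, and F was obtained from the dose-normalised ratio of oral to i.v. AUC.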
Data set [5] can be described thus: Elimination half life in jugular pre-cannulated CRL Sprague-Dawley rat at 10 mg/kg, po. Type of data set: ADME, organism-based. The arrangement: dose 10 mg/kg, route oral. Particulars: in vivo, read-out: beta t1/2 (converted).
Data set [6] can be described thus: Elimination half life in jugular pre-cannulated Harlan Sprague-Dawley rat at 2 mg/kg, iv. Type of data set: ADME, organism-based. The arrangement: dose 2 mg/kg, route intravenous. The conditions noted are these: in vivo, read-out: beta t1/2 (converted).
Data set [7] concerns Liver microsome. Put plainly: Intrinsic clearance in human liver microsomes at 1 uM incubated for 3 mins prior to NADPH addition by LC-MS/MS analysis. Type of data set: ADME. The conditions noted are these: 0.05 h. A general note: Liver microsomes are vesicles of endoplasmic reticulum, rich in cytochrome P450 enzymes.
Data set [8] in a line: Intrinsic clearance in mouse liver microsomes at 1 uM incubated for 3 mins prior to NADPH addition by LC-MS/MS analysis. Type of data set: ADME, Microsome. Particulars: 0.05 h.
A short description of data set [9]: Aqueous solubility in PBS at 7.4 after 90 mins by nephelometric analysis. Type of data set: physicochemical. Particulars: pH 7.4.
Data set [10] deals with T1, C-X-C chemokine receptor type 3 (Homo sapiens) (UniProt P49682).
T1 sequence (whole entry): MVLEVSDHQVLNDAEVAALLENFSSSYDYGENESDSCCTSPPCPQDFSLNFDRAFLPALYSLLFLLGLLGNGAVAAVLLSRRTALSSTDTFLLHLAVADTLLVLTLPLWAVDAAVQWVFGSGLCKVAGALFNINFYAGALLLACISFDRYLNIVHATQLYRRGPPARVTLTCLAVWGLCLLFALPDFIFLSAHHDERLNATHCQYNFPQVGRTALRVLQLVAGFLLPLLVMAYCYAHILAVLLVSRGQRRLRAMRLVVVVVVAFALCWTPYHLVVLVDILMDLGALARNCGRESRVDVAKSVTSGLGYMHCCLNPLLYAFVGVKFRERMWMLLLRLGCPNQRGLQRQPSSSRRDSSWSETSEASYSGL
The data set can be described thus: Inhibition of CXCR3 (unknown origin) at 10 uM relative to control.

Data set [11] addresses T2, C-X-C chemokine receptor type 2 (Homo sapiens) (UniProt P25025).
T2 sequence (whole entry): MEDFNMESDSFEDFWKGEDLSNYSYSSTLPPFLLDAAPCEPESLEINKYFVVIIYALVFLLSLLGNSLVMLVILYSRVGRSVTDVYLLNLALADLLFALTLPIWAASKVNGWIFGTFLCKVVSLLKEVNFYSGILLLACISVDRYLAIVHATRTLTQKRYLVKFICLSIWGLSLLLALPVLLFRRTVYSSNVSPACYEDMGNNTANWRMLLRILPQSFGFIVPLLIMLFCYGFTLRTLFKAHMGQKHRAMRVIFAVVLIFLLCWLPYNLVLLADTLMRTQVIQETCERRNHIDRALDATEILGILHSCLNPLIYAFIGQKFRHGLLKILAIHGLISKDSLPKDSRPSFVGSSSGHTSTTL
The data set can be described thus: Inhibition of CXCR2 (unknown origin) at 10 uM relative to control.

The target of data set [12] is T3, C-X-C chemokine receptor type 1 (Homo sapiens) (UniProt P25024).
T3 sequence (whole entry): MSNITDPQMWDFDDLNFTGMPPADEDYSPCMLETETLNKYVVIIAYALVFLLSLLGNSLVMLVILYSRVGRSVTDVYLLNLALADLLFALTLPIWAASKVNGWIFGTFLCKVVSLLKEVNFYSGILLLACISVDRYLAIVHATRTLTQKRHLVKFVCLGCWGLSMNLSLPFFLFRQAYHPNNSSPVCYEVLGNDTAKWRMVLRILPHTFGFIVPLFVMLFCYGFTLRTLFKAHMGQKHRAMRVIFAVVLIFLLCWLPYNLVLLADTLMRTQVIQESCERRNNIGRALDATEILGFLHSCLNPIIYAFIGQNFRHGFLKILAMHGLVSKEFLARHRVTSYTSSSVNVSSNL
The data set can be described thus: Inhibition of CXCR1 (unknown origin) at 10 uM relative to control.

Data set [13] concerns the target C-C chemokine receptor type 8 (Homo sapiens) (UniProt P51685). Put plainly: Inhibition of CCR8 (unknown origin) at 10 uM relative to control.
Data set [14] concerns the target T4, C-C chemokine receptor type 9 (Homo sapiens) (UniProt P51686).
T4 sequence (whole entry): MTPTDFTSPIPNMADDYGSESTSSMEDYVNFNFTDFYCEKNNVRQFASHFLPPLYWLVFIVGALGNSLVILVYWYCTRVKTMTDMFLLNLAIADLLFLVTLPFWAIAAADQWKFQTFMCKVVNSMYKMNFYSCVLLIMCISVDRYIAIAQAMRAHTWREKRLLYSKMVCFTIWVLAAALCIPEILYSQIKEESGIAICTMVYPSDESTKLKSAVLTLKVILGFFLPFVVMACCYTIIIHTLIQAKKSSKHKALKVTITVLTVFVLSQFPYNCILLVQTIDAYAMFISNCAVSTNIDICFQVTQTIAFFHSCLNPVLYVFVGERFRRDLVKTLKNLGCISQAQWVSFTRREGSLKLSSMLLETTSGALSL
The data set can be described thus: Inhibition of CCR9 (unknown origin) at 10 uM relative to control.

The target in data set [15] is T5, C-C chemokine receptor type 3 (Homo sapiens) (UniProt P51677).
T5 sequence (whole entry): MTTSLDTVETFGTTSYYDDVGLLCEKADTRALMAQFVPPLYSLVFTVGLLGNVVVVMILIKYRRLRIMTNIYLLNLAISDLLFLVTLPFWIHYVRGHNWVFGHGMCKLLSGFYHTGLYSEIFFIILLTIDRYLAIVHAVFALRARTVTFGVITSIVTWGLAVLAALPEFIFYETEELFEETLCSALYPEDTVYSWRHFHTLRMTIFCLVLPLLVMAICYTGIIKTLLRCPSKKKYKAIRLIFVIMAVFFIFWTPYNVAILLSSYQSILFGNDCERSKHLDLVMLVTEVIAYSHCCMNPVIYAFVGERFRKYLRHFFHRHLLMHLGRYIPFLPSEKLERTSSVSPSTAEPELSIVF
Put plainly: Inhibition of CCR3 (unknown origin) at 10 uM relative to control.

Data set [16] has as its target C-C chemokine receptor type 2 (Homo sapiens) (UniProt P41597). Put plainly: Inhibition of CCR2B (unknown origin) at 10 uM relative to control.
Data set [17] is described as follows: Cytotoxicity against human MAGI-CCR5 cells assessed as cell viability after 2 to 6 days by MTS assay. The conditions noted are these: MAGI-CCR5 cells.

As a reminder, the bioavailability is the share of a dose that reaches the circulation, judged against a reference dose that is usually intravenous. The low end stands for little systemic uptake, the high end for much systemic uptake. As a reminder, the kinetic solubility is the concentration staying in solution when a stock, usually in DMSO, is diluted into the medium. By inhibition is commonly meant the percentage by which the read-out fell short of the control. One may read the CC50 as the concentration at which the toxic effect on the cells reaches its halfway point.

Sequence of C-C chemokine receptor type 2 (Homo sapiens) (P41597 whole entry, looked up): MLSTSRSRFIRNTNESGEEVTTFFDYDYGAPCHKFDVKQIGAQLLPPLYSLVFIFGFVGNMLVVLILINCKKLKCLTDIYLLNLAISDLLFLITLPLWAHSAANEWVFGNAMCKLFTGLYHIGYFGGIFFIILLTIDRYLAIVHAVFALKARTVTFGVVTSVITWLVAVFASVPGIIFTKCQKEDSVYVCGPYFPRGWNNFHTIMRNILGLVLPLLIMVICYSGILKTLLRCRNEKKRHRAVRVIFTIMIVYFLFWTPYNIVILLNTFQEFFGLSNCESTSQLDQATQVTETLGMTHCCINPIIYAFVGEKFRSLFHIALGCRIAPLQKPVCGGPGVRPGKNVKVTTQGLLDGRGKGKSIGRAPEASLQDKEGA
Sequence of C-C chemokine receptor type 8 (Homo sapiens) (P51685 whole entry): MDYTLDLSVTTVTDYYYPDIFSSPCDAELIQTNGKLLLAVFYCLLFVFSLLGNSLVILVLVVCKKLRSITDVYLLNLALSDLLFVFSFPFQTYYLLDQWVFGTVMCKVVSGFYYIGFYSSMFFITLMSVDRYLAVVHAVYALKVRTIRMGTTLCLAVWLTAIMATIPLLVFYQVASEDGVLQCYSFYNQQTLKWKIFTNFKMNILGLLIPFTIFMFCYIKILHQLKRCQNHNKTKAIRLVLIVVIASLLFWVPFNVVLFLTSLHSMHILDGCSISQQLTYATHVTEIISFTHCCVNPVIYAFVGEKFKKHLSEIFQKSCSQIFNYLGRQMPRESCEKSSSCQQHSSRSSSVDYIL

Compound `NCCCCN(C[C@H]1Cc2ccccc2CN1)[C@H]1CCCc2cccnc21` returned a Cp in data set [1] of 87 ng/mL. In data set [2], this compound gave a concentration at 1 h of 1540 ng/mL. Besides, in data set [3], the Activity entry is “Dose-dependent effect”. In [4], this compound displayed a bioavailability of 63%. Besides, the half-life in data set [5] was 6 h; in [6], 1.2 h. Moreover, the CLH in data set [7] is less than 20 µL/min/mg; in [8] it was 64 µL/min/mg. The solubility (kinetic) at […] in data set [9] was more than 274 µM. In addition, the inhibition in data set [10], in [11], in data set [12], in data set [13], in data set [14] and in data set [15] was less than 10% in each case. For the same compound, in data set [16], the inhibition is less than 10%. Also, the half-maximal cytotoxic concentration (CC50) in [17] was more than 10 µM.
